pIC50: −log10 of the molar value. One block for each compound: values may come before it. Activity calls are given as the source filed them. The rule behind the calls is not given here.
How the values were obtained:
Saccharomyces cerevisiae [1] = assay: Growth inhibition of isogenic rad52-deficient Saccharomyces cerevisiae FM588 at 1 to 100 uM after 24 hrs by spectrophotometry; format: functional, organism-based
[2] = biological target: T1, DNA topoisomerase 1 (Homo sapiens) (UniProt P11387); assay: Inhibition of DNA topoisomerase 1 (unknown origin)-mediated relaxation of supercoiled pBSKS plasmid DNA assessed as formation of nicked form of DNA at 1 00 uM after 30 mins by agarose gel electrophoresis in presence of ethidium bromide
T1 sequence (whole entry): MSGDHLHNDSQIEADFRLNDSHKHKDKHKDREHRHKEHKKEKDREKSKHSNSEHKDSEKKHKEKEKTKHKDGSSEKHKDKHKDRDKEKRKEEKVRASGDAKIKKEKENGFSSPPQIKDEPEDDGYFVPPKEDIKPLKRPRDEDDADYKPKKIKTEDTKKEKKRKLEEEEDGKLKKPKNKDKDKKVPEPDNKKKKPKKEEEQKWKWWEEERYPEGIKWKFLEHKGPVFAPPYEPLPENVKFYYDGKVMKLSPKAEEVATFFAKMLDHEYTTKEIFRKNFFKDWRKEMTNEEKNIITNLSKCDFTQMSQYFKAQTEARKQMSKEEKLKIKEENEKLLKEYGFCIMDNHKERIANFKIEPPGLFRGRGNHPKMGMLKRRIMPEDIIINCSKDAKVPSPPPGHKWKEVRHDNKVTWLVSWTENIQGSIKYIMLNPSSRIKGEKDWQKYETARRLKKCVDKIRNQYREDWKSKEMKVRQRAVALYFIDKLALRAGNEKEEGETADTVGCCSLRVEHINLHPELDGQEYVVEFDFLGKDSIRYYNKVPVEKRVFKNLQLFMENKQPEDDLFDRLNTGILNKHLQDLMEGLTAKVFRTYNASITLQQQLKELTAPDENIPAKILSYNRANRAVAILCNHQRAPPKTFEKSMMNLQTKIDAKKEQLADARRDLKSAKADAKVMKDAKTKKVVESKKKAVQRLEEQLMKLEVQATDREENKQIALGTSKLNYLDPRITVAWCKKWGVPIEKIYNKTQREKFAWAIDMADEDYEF

[3] = biological target: DNA topoisomerase 2-alpha (Homo sapiens) (UniProt P11388); assay: Inhibition of human DNA topoisomerase 2alpha-mediated DNA cleavage assessed as decrease in relaxation of supercoiled pRYG plasmid at 100 uM after 30 mins by agarose gel electrophoresis
Outline: (§1)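 Human Topo IIα, 1–2 units, with 250 ng supercoiled pRYG and 1 mM ATP in 5 mM Tris-HCl pH 7.5, 12.5 mM NaCl, 1 mM MgCl2, 0.5 mM DTT, 10 µg/mL albumin. Compound added in DMSO, 1% final. Incubated 37 °C for 30 min, stopped with SDS/EDTA, proteinase K digestion. 1% agarose in TBE without ethidium bromide, stained afterwards. Inhibition scored at 100, 60 and 30 µM.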

SK-BR-3 = assay: Antiproliferative activity against human SKBR3 cells after 48 hrs by MTT assay; format: functional, cell-based; conditions: SK-BR-3, 48 h
Outline: (§2)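 Cells seeded at 10,000 per well; compound or vehicle (0.1% DMSO final) added 24 h after plating and left 48 h. MTT added at 0.5 mg/mL final for 3 h at 37 °C, formazan dissolved in SDS–HCl (20% SDS, 0.02 M HCl), absorbance at 570 nm. IC50 by non-linear regression; mean SD, n = 3.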

MCF7 = assay: Antiproliferative activity against human MCF7 cells after 48 hrs by MTT assay; format: functional, cell-based; conditions: MCF7, 48 h; outline: as §2
[4] = biological target: T1, DNA topoisomerase 1 (Homo sapiens); assay: Inhibition of DNA topoisomerase 1 (unknown origin)-mediated DNA cleavage assessed as decrease in relaxation of supercoiled pBSKS plasmid at 1 00 uM after 30 mins by agarose gel electrophoresis
Saccharomyces cerevisiae [5] = assay: Induction of DNA repair in Saccharomyces cerevisiae W3749-14C harboring Rad52-YFP assessed as increase in Rad52 foci formation at 100 uM after 3 hrs; format: functional, organism-based
Outline: (§3)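 RAD52-YFP yeast (W3749-14C) growing asynchronously treated 3 h at 25 °C with 100 µM compound in 1% DMSO; DMSO and phleomycin 25 µg/mL as controls. Cells micrographed. Mononucleated budded cells with bud over two-thirds mother size scored as G2-arrested. Foci per cell = total YFP foci / total cells.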

Saccharomyces cerevisiae [6] = assay: Cell cycle arrest in Saccharomyces cerevisiae W3749-14C harboring RAD52-YFP assessed as accumulation at G2 Phase at 100 uM after 3 hrs; format: functional, organism-based; outline: as §3
Saccharomyces cerevisiae [7] = assay: Growth inhibition of Saccharomyces cerevisiae FM588 expressing wild type rad52 gene at 1 to 100 uM after 24 hrs by spectrophotometry; format: functional, organism-based
[8] = biological target: DNA topoisomerase 2-alpha (Homo sapiens) (UniProt P11388); assay: Inhibition of human DNA topoisomerase 2alpha-mediated DNA cleavage assessed as decrease in relaxation of supercoiled pRYG plasmid at 30 uM after 30 mins by agarose gel electrophoresis; outline: as §1
[9] = biological target: DNA topoisomerase 2-alpha (Homo sapiens) (UniProt P11388); assay: Inhibition of human DNA topoisomerase 2alpha-mediated relaxation of supercoiled pRYG plasmid DNA assessed as formation of linearized DNA at 100 uM after 30 mins by agarose gel electrophoresis relative to vehicle-treated control in presence of ethidium bromide
Outline: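 Cleavage-complex assay set up as the Topo IIα relaxation reaction, but with 10 units of hTopoIIα added 1–3 min before 100 µM compound in 1% DMSO. Etoposide as positive control. Electrophoresis in TAE containing 0.5 µg/mL ethidium bromide to resolve the linearized intermediate.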

HEL = assay: Antiproliferative activity against human HEL cells after 48 hrs by MTT assay; format: functional, cell-based; outline: as §2
[10] = biological target: DNA topoisomerase 2-alpha (Homo sapiens) (UniProt P11388); assay: Inhibition of human DNA topoisomerase 2alpha-mediated DNA cleavage assessed as decrease in relaxation of supercoiled pRYG plasmid at 60 uM after 30 mins by agarose gel electrophoresis; outline: as §1
[11] = biological target: T2, Type II restriction enzyme XhoI (Xanthomonas vasicola) (UniProt Q9KVZ7); assay: Inhibition of Xanthomonas vasicola Xho1 assessed as inhibition of endonucleolytic cleavage of pBSKS plasmid DNA at 100 uM by agarose gel electrophoresis
T2 sequence (whole entry): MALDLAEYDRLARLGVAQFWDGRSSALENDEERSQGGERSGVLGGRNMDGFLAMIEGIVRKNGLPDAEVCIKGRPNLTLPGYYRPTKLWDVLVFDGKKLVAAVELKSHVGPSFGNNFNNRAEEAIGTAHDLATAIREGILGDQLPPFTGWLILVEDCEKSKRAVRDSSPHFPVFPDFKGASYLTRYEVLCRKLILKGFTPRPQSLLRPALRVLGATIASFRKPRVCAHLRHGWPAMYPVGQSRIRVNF
Outline: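 XhoI digestion of pBSKS plasmid, which carries a single XhoI site, run like the Topo I reaction with compounds at 100 µM in 1% DMSO. Actinomycin D as intercalator control. Agarose gel separates supercoiled, nicked intermediate and linear product.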

Sequence of DNA topoisomerase 2-alpha (Homo sapiens) (P11388 whole entry): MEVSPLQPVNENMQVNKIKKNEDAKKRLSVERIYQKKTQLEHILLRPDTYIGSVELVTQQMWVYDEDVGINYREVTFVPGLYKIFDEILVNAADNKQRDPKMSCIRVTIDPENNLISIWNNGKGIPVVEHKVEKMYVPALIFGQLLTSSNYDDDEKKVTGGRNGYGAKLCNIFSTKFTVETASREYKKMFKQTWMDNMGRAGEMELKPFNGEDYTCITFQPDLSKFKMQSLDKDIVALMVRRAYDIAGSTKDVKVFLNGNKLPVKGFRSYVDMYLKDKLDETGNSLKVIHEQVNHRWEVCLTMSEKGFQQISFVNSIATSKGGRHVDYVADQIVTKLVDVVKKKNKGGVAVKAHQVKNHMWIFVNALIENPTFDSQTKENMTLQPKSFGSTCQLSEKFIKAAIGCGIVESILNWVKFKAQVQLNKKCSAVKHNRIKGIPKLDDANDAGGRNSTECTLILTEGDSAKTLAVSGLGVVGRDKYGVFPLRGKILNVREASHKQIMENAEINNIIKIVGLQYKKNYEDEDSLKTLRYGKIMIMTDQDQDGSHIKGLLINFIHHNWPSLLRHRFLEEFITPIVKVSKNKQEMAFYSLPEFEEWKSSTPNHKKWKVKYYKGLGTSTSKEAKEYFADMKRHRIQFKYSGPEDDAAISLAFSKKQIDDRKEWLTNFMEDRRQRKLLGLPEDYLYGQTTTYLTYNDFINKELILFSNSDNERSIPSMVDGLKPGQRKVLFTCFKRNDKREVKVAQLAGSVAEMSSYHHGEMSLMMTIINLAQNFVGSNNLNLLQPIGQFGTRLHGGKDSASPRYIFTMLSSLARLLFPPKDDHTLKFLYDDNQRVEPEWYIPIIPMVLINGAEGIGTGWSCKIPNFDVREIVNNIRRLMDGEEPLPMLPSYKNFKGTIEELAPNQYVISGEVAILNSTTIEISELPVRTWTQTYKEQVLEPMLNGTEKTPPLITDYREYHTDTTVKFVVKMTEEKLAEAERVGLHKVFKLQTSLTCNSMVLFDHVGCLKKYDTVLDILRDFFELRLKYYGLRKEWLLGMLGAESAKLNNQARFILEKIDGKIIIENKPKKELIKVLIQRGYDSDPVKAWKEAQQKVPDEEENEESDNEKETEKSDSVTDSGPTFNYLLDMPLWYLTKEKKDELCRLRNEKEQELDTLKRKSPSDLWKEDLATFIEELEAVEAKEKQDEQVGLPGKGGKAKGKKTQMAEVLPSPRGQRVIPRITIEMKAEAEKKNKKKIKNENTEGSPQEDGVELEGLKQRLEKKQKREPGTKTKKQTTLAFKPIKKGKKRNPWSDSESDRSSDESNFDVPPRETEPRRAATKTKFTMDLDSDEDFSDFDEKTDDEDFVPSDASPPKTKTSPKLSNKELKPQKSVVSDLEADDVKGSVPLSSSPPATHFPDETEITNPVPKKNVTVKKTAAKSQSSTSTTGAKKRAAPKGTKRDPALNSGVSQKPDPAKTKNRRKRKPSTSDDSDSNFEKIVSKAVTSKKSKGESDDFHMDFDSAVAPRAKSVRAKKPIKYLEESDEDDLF

- inhibition [2]: inactive
- inhibition [3]: inactive
- pIC50 (SK-BR-3): < 4.52
- pIC50 (MCF7): < 4.52
SMILES: COc1ccccc1-c1ccc2c3c(cccc13)C(=O)N(CCN(C)C)C2=O
- growth inhibition (GI) (Saccharomyces cerevisiae [1]): inactive

- inhibition [2]: inactive
- inhibition [3]: inactive
- pIC50 (SK-BR-3): < 4.52
- pIC50 (MCF7): < 4.52
SMILES: COc1ccc(-c2ccc3cccc4c3c2C(=O)N(CCN(C)C)C4=O)cc1
- growth inhibition (GI) (Saccharomyces cerevisiae [1]): inactive

- inhibition [2]: inactive
- inhibition [4]: Active
- inhibition [3]: Active
- pIC50 (SK-BR-3): < 4.52
- pIC50 (MCF7): < 4.52
SMILES: COc1cccc(-c2ccc3c4c(cccc24)C(=O)N(CCN(C)C)C3=O)c1

- inhibition [2]: inactive
- inhibition [4]: Active
- inhibition [10]: Active
- pIC50 (SK-BR-3): 4.56
- pIC50 (MCF7): < 4.52
SMILES: COc1ccc(-c2ccc3c4c(cccc24)C(=O)N(CCN(C)C)C3=O)cc1

- inhibition [9]: Active
- inhibition [3]: Active
- pIC50 (SK-BR-3): 5.36
SMILES: CN(C)CCN1C(=O)c2cccc3cc(-c4cccc(O)c4)cc(c23)C1=O
- growth inhibition (GI) (Saccharomyces cerevisiae [1]): Active
- pIC50 (HEL): 5.15

- pIC50 (SK-BR-3): < 4.52
- pIC50 (MCF7): < 4.52
SMILES: COc1cccc(-c2ccc3cccc4c3c2C(=O)N(CCN(C)C)C4=O)c1

Second part, the compound before the results:

SMILES: CN(C)CCN1C(=O)c2cccc3cc(-c4ccccc4)cc(c23)C1=O
- Activity (Saccharomyces cerevisiae [5]): Active
- Activity (Saccharomyces cerevisiae [6]): Active
- growth inhibition (GI) (Saccharomyces cerevisiae [7]): Active
- inhibition [8]: Active
- inhibition [9]: Active
- pIC50 (HEL): 5.22
- pIC50 (SK-BR-3): 6.10

SMILES: CN(C)CCN1C(=O)c2cccc3cc(N)cc(c23)C1=O [AMONAFIDE]
- growth inhibition (GI) (Saccharomyces cerevisiae [1]): Active
- growth inhibition (GI) (Saccharomyces cerevisiae [7]): inactive
- inhibition [10]: Active
- inhibition [9]: Active
- pIC50 (HEL): 5.47
- pIC50 (SK-BR-3): 5.13

SMILES: COc1cccc(-c2cc3c4c(cccc4c2)C(=O)N(CCN(C)C)C3=O)c1
- Activity (Saccharomyces cerevisiae [5]): Active
- Activity (Saccharomyces cerevisiae [6]): Active
- growth inhibition (GI) (Saccharomyces cerevisiae [7]): Active
- inhibition [11]: Active
- inhibition [2]: inactive
- inhibition [4]: Active
- inhibition [10]: Active
- inhibition [9]: Active
- pIC50 (HEL): 5.57
- pIC50 (SK-BR-3): 6.52
- pIC50 (MCF7): 6.30

SMILES: CN(C)CCN1C(=O)c2cccc3cc(-c4cccc([N+](=O)[O-])c4)cc(c23)C1=O
- Activity (Saccharomyces cerevisiae [5]): Active
- Activity (Saccharomyces cerevisiae [6]): Active
- growth inhibition (GI) (Saccharomyces cerevisiae [7]): Active
- inhibition [8]: Active
- inhibition [9]: Active
- pIC50 (HEL): 6.22
- pIC50 (SK-BR-3): 5.92

SMILES: CN(C)CCN1C(=O)c2cccc3cc(-c4cccc(C(F)(F)F)c4)cc(c23)C1=O
- Activity (Saccharomyces cerevisiae [5]): Active
- Activity (Saccharomyces cerevisiae [6]): Active
- growth inhibition (GI) (Saccharomyces cerevisiae [7]): Active
- inhibition [10]: Active
- inhibition [9]: Active
- pIC50 (HEL): 5.80
- pIC50 (SK-BR-3): 5.92

SMILES: CN(C)CCN1C(=O)c2cccc3cc(-c4cccc(N)c4)cc(c23)C1=O
- growth inhibition (GI) (Saccharomyces cerevisiae [1]): Active
- inhibition [9]: Active
- inhibition [3]: inactive
- pIC50 (HEL): 4.87
- pIC50 (SK-BR-3): 4.85

SMILES: COc1ccccc1-c1cc2c3c(cccc3c1)C(=O)N(CCN(C)C)C2=O
- inhibition [2]: inactive
- inhibition [3]: Active
- pIC50 (SK-BR-3): 4.92
- pIC50 (MCF7): 4.59

SMILES: COc1ccc(-c2cc3c4c(cccc4c2)C(=O)N(CCN(C)C)C3=O)cc1
- growth inhibition (GI) (Saccharomyces cerevisiae [1]): Active
- inhibition [2]: inactive
- inhibition [3]: Active
- pIC50 (SK-BR-3): 5.82
- pIC50 (MCF7): 5.12

SMILES: COc1ccccc1-c1ccc2cccc3c2c1C(=O)N(CCN(C)C)C3=O
- inhibition [2]: inactive
- inhibition [3]: inactive
- pIC50 (SK-BR-3): 4.62
- pIC50 (MCF7): 4.62

Source: ChEMBL document CHEMBL2439982, “Synthesis and study of antiproliferative, antitopoisomerase II, DNA-intercalating and DNA-damaging activities of arylnaphthalimides” (Bioorg Med Chem, 2013)
